We go through 28 compounds from ChEMBL document CHEMBL2375238, “Synthesis and biological evaluation of oleanolic acid derivatives as PTP1B inhibitors” (Eur J Med Chem, 2013).

Assay [1] deals with T1, Tyrosine-protein phosphatase non-receptor type 1 (Homo sapiens) (UniProt P18031).
T1 sequence (whole entry): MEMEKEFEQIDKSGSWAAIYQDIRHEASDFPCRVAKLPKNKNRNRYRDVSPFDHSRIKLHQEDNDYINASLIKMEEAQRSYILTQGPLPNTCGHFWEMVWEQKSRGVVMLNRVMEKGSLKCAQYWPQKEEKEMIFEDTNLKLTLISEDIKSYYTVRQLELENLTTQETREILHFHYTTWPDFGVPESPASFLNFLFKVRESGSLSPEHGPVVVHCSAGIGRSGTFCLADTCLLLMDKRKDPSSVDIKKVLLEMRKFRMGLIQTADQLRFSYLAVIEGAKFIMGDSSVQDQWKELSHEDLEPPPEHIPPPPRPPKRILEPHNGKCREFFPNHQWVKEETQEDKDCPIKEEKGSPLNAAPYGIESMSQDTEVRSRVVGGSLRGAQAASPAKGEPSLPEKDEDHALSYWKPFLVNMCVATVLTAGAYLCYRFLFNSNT
The assay can be described thus: Inhibition of PTP1B (unknown origin) expressed in Escherichia coli expression system using p-nitrophenyl phosphate as substrate assessed as release of p-nitrophenol at 10 ug/mL incubated for 10 mins prior to substrate addition measured after 30 mins relative to control. The procedure, abridged: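 Native PTP1B was expressed in E. coli, purified, and diluted in 25 mM HEPES, 50 mM NaCl, 2.5 mM EDTA, 0.1% BSA, pH 7.2. Compounds were dissolved in DMSO and preincubated with enzyme in buffer A (50 mM HEPES, 2.5 mM EDTA, pH 7.0) for 10 min at 37 °C. pNPP was then added for 30 min at 37 °C.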

Another assay deals with 3T3-L1. Briefly: Insulin sensitizing activity in mouse 3T3L1 cells assessed as increase in glucose uptake at 10 ug/mL after 50 hrs […] relative to control. The format is functional. An outline of the steps: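 3T3-L1 cells were grown in high-glucose DMEM with 10% FBS and, at 90% confluence, differentiated with insulin, dexamethasone and IBMX. After 4 days they were replated, grown 2 days, then made insulin-resistant with low insulin and high dexamethasone for 4 days. Compounds were given in high-glucose medium for 50 h. Supernatant glucose was measured by kit at OD 490 nm, against normal and insulin-resistant controls, in duplicate or triplicate.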

Assay [2] concerns the target T2, Tyrosine-protein phosphatase non-receptor type 1 (Homo sapiens, UniProt P18031).
T2 sequence (P18031 whole entry): T1 sequence (whole entry)
Briefly: Inhibition of PTP1B (unknown origin) expressed in Escherichia coli expression system using p-nitrophenyl phosphate as substrate assessed as release of p-nitrophenol incubated for 10 mins prior to substrate addition measured after 30 mins. The procedure, abridged: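 Native PTP1B purified from E. coli, diluted in 25 mM HEPES, 50 mM NaCl, 2.5 mM EDTA, 0.1% BSA, pH 7.2; inhibitors in DMSO. Enzyme and inhibitor preincubated at 37 °C in 50 mM HEPES, 2.5 mM EDTA, pH 7.0. pNPP then added; stopped after 30 min with 2 M Na2CO3; A405 read. Inhibition from OD against blank and no-inhibitor controls; means of three experiments.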

The target in assay [3] is Tyrosine-protein phosphatase non-receptor type 1 (Homo sapiens) (UniProt P18031). The note with it: 100 ug/mL.

The term IC50 denotes the point on the concentration scale where inhibition reaches its midpoint.

In the case of `COC(=O)CCCCCNC(=O)[C@]12CCC(C)(C)C[C@H]1C1=CC[C@@H]3[C@@]4(C)CC[C@H](O[C@H]5O[C@H](CO)[C@@H](O)[C@H](O)[C@@H]5O)C(C)(C)[C@@H]4CC[C@@]3(C)[C@]1(C)CC2`, the Imax in assay [1] was determined as 1.52%.

Take `CN(CCOc1ccc(CC2SC(=O)NC2=O)cc1)c1ccccn1` (stereo not given) [ROSIGLITAZONE]: in the assay on 3T3-L1, the Activity is given as 100%.

As for `CC1(C)CC[C@@]23CC[C@]4(C)[C@@](OC2=O)([C@@H]3C1)[C@@H](O)C[C@@H]1[C@@]2(C)CC[C@H](O[C@H]3O[C@H](C(=O)O)[C@@H](O)[C@H](O)[C@@H]3O)C(C)(C)[C@@H]2CC[C@]14C`, the Imax in assay [1] was determined as 3.72%.

`CC1(C)CC[C@]2(C(=O)NCCCCCC(=O)O)CC[C@]3(C)C(=CC[C@@H]4[C@@]5(C)CC[C@H](O[C@H]6O[C@H](CO)[C@@H](O)[C@H](O)[C@@H]6O)C(C)(C)[C@@H]5CC[C@]43C)[C@@H]2C1`: in assay [1], the Imax turned out to be 57%. The Activity in the assay on 3T3-L1 came out at 57.55%.

`COC(=O)CCCCCNC(=O)[C@]12CCC(C)(C)C[C@H]1C1=CC[C@@H]3[C@@]4(C)CC[C@H](O[C@@H]5O[C@H](CO)[C@@H](O)[C@H](O)[C@H]5O)C(C)(C)[C@@H]4CC[C@@]3(C)[C@]1(C)CC2`: in assay [1], the Imax was determined as 5.82%.

Regarding `COC(=O)CCCCCNC(=O)[C@]12CCC(C)(C)C[C@H]1C1=CC[C@@H]3[C@@]4(C)CC[C@H](O)C(C)(C)[C@@H]4CC[C@@]3(C)[C@]1(C)CC2`, the Imax in assay [1] was determined as 4.89%.

As for `CC(=O)N[C@H]1[C@H]([C@H](O)[C@H](O)CO)O[C@@](O[C@H]2CC[C@]3(C)[C@H]4CC=C5[C@@H]6CC(C)(C)CC[C@]6(C(=O)NCCCCCC(=O)O)CC[C@@]5(C)[C@]4(C)CC[C@H]3C2(C)C)(C(=O)O)C[C@@H]1O`, in assay [1], the Imax amounted to 46%. Also, the Activity in the assay with 3T3-L1 is recorded as -16.69%.

As to `CC1(C)CC[C@]2(C(=O)NCCCCCC(=O)O)CC[C@]3(C)C(=CC[C@@H]4[C@@]5(C)CC[C@H](O[C@H]6O[C@H](C(=O)O)[C@@H](O)[C@H](O)[C@@H]6O)C(C)(C)[C@@H]5CC[C@]43C)[C@@H]2C1`, the Imax in assay [1] is 64.8%. The Activity with 3T3-L1 was 3.91%. For the same compound, in assay [2], the half-inhibitory concentration (IC50) was found to be 16.1 µM.

As to `CC1(C)CC[C@@]23CC[C@]4(C)[C@@](OC2=O)([C@@H]3C1)[C@@H](O)C[C@@H]1[C@@]2(C)CC[C@H](O[C@@H]3O[C@H](CO)[C@@H](O[C@@H]5O[C@H](CO)[C@H](O)[C@H](O)[C@H]5O)[C@H](O)[C@H]3O)C(C)(C)[C@@H]2CC[C@]14C`, the Imax in assay [1] amounted to 2.55%.

In the case of `C[C@@H]1O[C@@H](O[C@H]2CC[C@]3(C)[C@H]4C[C@H](O)[C@]56OC(=O)[C@@]7(CCC(C)(C)C[C@H]75)CC[C@@]6(C)[C@]4(C)CC[C@H]3C2(C)C)[C@@H](O)[C@H](O)[C@@H]1O`, the Imax in assay [1] was -1.55%.

On to `CC1(C)CC[C@@]23CC[C@]4(C)[C@@](OC2=O)([C@@H]3C1)[C@@H](O)C[C@@H]1[C@@]2(C)CC[C@H](O[C@H]3O[C@H](CO)[C@@H](O)[C@H](O)[C@@H]3O)C(C)(C)[C@@H]2CC[C@]14C`, for which, in assay [1], the Imax was 2.9%.

For the compound `COC(=O)CCCCCNC(=O)[C@]12CCC(C)(C)C[C@H]1C1=CC[C@@H]3[C@@]4(C)CC[C@H](O[C@H]5O[C@H](C(=O)O)[C@@H](O)[C@H](O)[C@@H]5O)C(C)(C)[C@@H]4CC[C@@]3(C)[C@]1(C)CC2`, the Imax in assay [1] amounted to 98.6%. The IC50 in assay [2] was determined as 1.91 µM.

For the compound `CC1(C)CC[C@]2(C(=O)NCCCCCC(=O)O)CC[C@]3(C)C(=CC[C@@H]4[C@@]5(C)CC[C@H](O[C@@H]6O[C@H](CO)[C@@H](O[C@@H]7O[C@H](CO)[C@H](O)[C@H](O)[C@H]7O)[C@H](O)[C@H]6O)C(C)(C)[C@@H]5CC[C@]43C)[C@@H]2C1`, the Imax in assay [1] was 83.7%. For the same compound, the Activity with 3T3-L1 is 39.13%. Moreover, the 50% inhibitory concentration (IC50) in assay [2] is 9.21 µM.

As to `CC1(C)CC[C@]2(C(=O)NCCCCCC(=O)O)CC[C@]3(C)C(=CC[C@@H]4[C@@]5(C)CC[C@H](O[C@@H]6O[C@H](CO)[C@@H](O)[C@H](O)[C@H]6O)C(C)(C)[C@@H]5CC[C@]43C)[C@@H]2C1`, the Imax in assay [1] is 57.6%. Also, in the assay on 3T3-L1, the Activity is 6.11%.

With `COC(=O)CCCCCNC(=O)[C@]12CCC(C)(C)C[C@H]1C1=CC[C@@H]3[C@@]4(C)CC[C@H](O[C@@]5(C(=O)OC)C[C@H](O)[C@@H](NC(C)=O)[C@H]([C@H](O)[C@H](O)CO)O5)C(C)(C)[C@@H]4CC[C@@]3(C)[C@]1(C)CC2`, the Imax in assay [1] was 8.34%. The Activity in the assay with 3T3-L1 is on record as -7.74%.

Consider `CC1(C)CC[C@]2(C(=O)NCCCCCC(=O)O)CC[C@]3(C)C(=CC[C@@H]4[C@@]5(C)CC[C@H](O)C(C)(C)[C@@H]5CC[C@]43C)[C@@H]2C1`, for which the Imax in assay [1] was 14.3%.

In the case of `CC1(C)CC[C@]2(C(=O)NCCCCCC(=O)O)CC[C@]3(C)C(=CC[C@@H]4[C@@]5(C)CC[C@H](O[C@@H]6O[C@H](C(=O)O)[C@@H](O)[C@H](O)[C@H]6O)C(C)(C)[C@@H]5CC[C@]43C)[C@@H]2C1`, the Imax in assay [1] came out at 72%. For the same compound, in the assay on 3T3-L1, the Activity turned out to be 21.52%. Besides, the concentration for half-maximal inhibition (IC50) in assay [2] was 0.56 µM.

Take `COC(=O)CCCCCNC(=O)[C@]12CCC(C)(C)C[C@H]1C1=CC[C@@H]3[C@@]4(C)CC[C@H](O[C@]5(C(=O)OC)C[C@H](O)[C@@H](NC(C)=O)[C@H]([C@H](O)[C@H](O)CO)O5)C(C)(C)[C@@H]4CC[C@@]3(C)[C@]1(C)CC2`: the Imax in assay [1] turned out to be 56%. Also, the Activity with 3T3-L1 is given as 9.54%.

As for SODIUM ORTHOVANAD, the Imax in assay [3] stood at 100%.

As to `COC(=O)CCCCCNC(=O)[C@]12CCC(C)(C)C[C@H]1C1=CC[C@@H]3[C@@]4(C)CC[C@H](O[C@@H]5O[C@@H](C)[C@@H](O)[C@@H](O)[C@@H]5O)C(C)(C)[C@@H]4CC[C@@]3(C)[C@]1(C)CC2`, the Imax in assay [1] stood at 1.91%.

For the compound `C[C@@H]1O[C@@H](O[C@H]2CC[C@]3(C)[C@H]4CC=C5[C@@H]6CC(C)(C)CC[C@]6(C(=O)NCCCCCC(=O)O)CC[C@@]5(C)[C@]4(C)CC[C@H]3C2(C)C)[C@@H](O)[C@H](O)[C@@H]1O`, in assay [1], the Imax came out at 63.2%. Also, the Activity in the assay with 3T3-L1 is 59.58%.

Regarding `COC(=O)CCCCCNC(=O)[C@]12CCC(C)(C)C[C@H]1C1=CC[C@@H]3[C@@]4(C)CC[C@H](O[C@@H]5O[C@H](C(=O)O)[C@@H](O)[C@H](O)[C@H]5O)C(C)(C)[C@@H]4CC[C@@]3(C)[C@]1(C)CC2`, the Imax in assay [1] was 11.8%.

On to `COC(=O)CCCCCNC(=O)[C@]12CCC(C)(C)C[C@H]1C1=CC[C@@H]3[C@@]4(C)CC[C@H](O[C@@H]5O[C@H](CO)[C@@H](O[C@@H]6O[C@H](CO)[C@H](O)[C@H](O)[C@H]6O)[C@H](O)[C@H]5O)C(C)(C)[C@@H]4CC[C@@]3(C)[C@]1(C)CC2`, for which the Imax in assay [1] came out at 3.87%.

In the case of `COC(=O)CCCCCNC(=O)[C@]12CCC(C)(C)C[C@H]1C1=CC[C@@H]3[C@@]4(C)CC[C@H](O[C@@H]5O[C@H](C(=O)OC)[C@@H](O)[C@H](O)[C@H]5O)C(C)(C)[C@@H]4CC[C@@]3(C)[C@]1(C)CC2`, the Imax in assay [1] stood at 36.7%. For the same compound, the Activity with 3T3-L1 was 28.29%.

For the compound `CC1(C)CC[C@@]23CC[C@]4(C)[C@@](OC2=O)([C@@H]3C1)[C@@H](O)C[C@@H]1[C@@]2(C)CC[C@H](O[C@@H]3O[C@H](CO)[C@@H](O)[C@H](O)[C@H]3O)C(C)(C)[C@@H]2CC[C@]14C`, the Imax in assay [1] stood at 6%.

Consider `COC(=O)CCCCCNC(=O)[C@]12CCC(C)(C)C[C@H]1C1=CC[C@@H]3[C@@]4(C)CC[C@H](O[C@H]5O[C@H](C(=O)OC)[C@@H](O)[C@H](O)[C@@H]5O)C(C)(C)[C@@H]4CC[C@@]3(C)[C@]1(C)CC2`, for which, in assay [1], the Imax was 81.9%. For the same compound, in the assay with 3T3-L1, the Activity was found to be 39.18%. In addition, the IC50 in assay [2] worked out at 12.2 µM.

With `CC(=O)N[C@H]1[C@H]([C@H](O)[C@H](O)CO)O[C@](O[C@H]2CC[C@]3(C)[C@H]4CC=C5[C@@H]6CC(C)(C)CC[C@]6(C(=O)NCCCCCC(=O)O)CC[C@@]5(C)[C@]4(C)CC[C@H]3C2(C)C)(C(=O)O)C[C@@H]1O`, in assay [1], the Imax worked out at 69%. The Activity with 3T3-L1 stood at 10.31%.

On to `CC1(C)CC[C@@]23CC[C@]4(C)[C@@](OC2=O)([C@@H]3C1)[C@@H](O)C[C@@H]1[C@@]2(C)CC[C@H](O[C@@H]3O[C@H](C(=O)O)[C@@H](O)[C@H](O)[C@H]3O)C(C)(C)[C@@H]2CC[C@]14C`, for which, in assay [1], the Imax worked out at 16.1%.
